Compound activity from PubChem BioAssay.
RTF Ca sens act: cardiac RTF calcium sensitivity activators, primary screen, biochemical, IANBD-TnC fluorescence, EC20 calcium | IANBD-labeled TnC RTF fluorescence at EC20 calcium; 0% EC20 calcium, 100% full calcium | activation, % at 7.2 µM | actives 0.24% (n = 340,000);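 active means activation above the mean over all tested compounds plus 3 SD, cut at about 30% in these data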;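 further: rise in fluorescence read as greater calcium sensitivity of cardiac thin filaments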
ARNT-TACC3 inh: disruptors of ARNT/TACC3 protein interaction, primary screen, biochemical, AlphaScreen, single concentration | inhibition, % at 9.99 µM | AlphaScreen His-ARNT PAS-B/GST-TACC3 binding, luminescence; TACC3 fragment carries E629A point mutation | Transforming acidic coiled-coil-containing protein 3 (Homo sapiens), Q9Y6A5 | actives 0.66% (n = 390,000);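 active means mean inhibition of replicates at least 50% and at least half of replicates each reaching 50%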;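 further: 0% = complete ARNT plus TACC3 wells and 100% = ARNT alone without TACC3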
Cardiac RTF inh: cardiac RTF calcium sensitivity inhibitors, primary screen, biochemical, IANBD-TnC fluorescence, EC70 calcium. actives 0.12% (n = 340,000). Troponin I, cardiac muscle (Homo sapiens) + Troponin T, cardiac muscle (Homo sapiens) + …. inhibition, % at 7.15 µM. IANBD-labeled cardiac RTF, Ca2+ fluorescence;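 active means inhibition above the mean inhibition of all tested compounds plus 3 SD, cut at about 17% in these data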;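 further: assay run at fixed EC70 calcium of 1.6 mM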
Efflux pump mplx: inhibitors of Candida efflux pumps in yeast, primary screen, S. cerevisiae, Nile Red, multiplex; S. cerevisiae Candida pump triplex; inhibition, % at 10 µM; actives 0.44% (n = 330,000); AID 485275, 2010;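 active means plate passing quality check with inhibition over a set limit, or well fluorescence over plate mean plus 4 SD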;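 further: Nile Red retained in pooled yeast measured as flow cytometry median fluorescence; 0% = buffer negative control and 100% = Enniatin B positive control; higher means more Nile Red kept so more efflux inhibition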
UCH37 inh: inhibitors of human UCH37 deubiquitinase, primary screen, biochemical, Ub-AMC cleavage, fluorescence | actives 0.33% (n = 330,000) | AID 588478, 2011 | inhibition, % (test concentration not listed) | Ubiquitin carboxyl-terminal hydrolase isozyme L5 (Homo sapiens), Q9Y5K5 | purified proteasome/UCH37;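 active means mean inhibition over replicate wells above about 20%, limit read from the data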;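 further: 0% = compound-free wells with enzyme and 100% = wells lacking proteasome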
Target sequence (Q9Y5K5 whole entry, looked up): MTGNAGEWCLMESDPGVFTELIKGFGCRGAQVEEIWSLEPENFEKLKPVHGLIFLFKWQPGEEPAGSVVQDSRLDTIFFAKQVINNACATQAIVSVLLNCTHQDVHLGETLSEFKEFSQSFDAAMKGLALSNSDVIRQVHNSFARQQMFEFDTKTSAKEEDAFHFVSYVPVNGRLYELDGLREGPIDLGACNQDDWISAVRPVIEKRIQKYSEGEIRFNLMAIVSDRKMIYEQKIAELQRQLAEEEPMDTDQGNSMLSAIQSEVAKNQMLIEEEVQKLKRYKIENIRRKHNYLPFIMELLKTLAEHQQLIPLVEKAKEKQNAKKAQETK
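Material: human UCH37 enzyme supplied as purified proteasome complex / Amount: 0.15 nM proteasome as dispensed / Buffer or medium: pH 7.4 Tris-HCl (50 mM) with ovalbumin, ATP-MgCl2, DTT / Times: preincubation 30 min, reaction 25 min, room temperature / Technique: AMC fluorescence from Ub-AMC cleavage, excitation 355 nm, emission 460 nm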
Mot1-301 SUMO: yeast Mot1-301 growth rescue at high temperature, primary screen, SUMOylation pathway inhibitor project, S. cerevisiae, ATP luminescence, 38.5C; S. cerevisiae Mot1-301 growth rescue; percent above DMSO median, 100 means doubled; growth rescue, % at 18.8 µM; actives 1% (n = 320,000); AID 2716, 2010;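 active means every valid replicate shows activation above 250% relative to neutral control wells; inactive means the rest, any valid replicate at or below 250%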;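 further: OY570 slx delta 5 strain wells were the positive control but not used for scaling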
UCH37 reconfirm: retest of human UCH37 deubiquitinase inhibitors, confirmation, biochemical, Ub-AMC cleavage rate, fluorescence; shares compounds with UCH37 inh; actives 27% (n = 480); Proteasome-bound UCH37; AID 624100, 2012; inhibition, % at 20 µM;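 active means average inhibition over replicates above about 50%, so the earlier screening hit is confirmed, limit read from the data; inactive means the rest, counted as false positives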;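 further: based on cleavage rate fitted by regression over a 30 min kinetic read; 0% = proteasome plus Ub-AMC and 100% = Ub-AMC without proteasome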
Active calls of the source: *. Only some compounds are listed: those with a hit (about 2.1% of all), similar ones and a draw of the others.

For Cc1ccc(NC(=O)CN2C(=O)S/C(=C/c3ccc(O)c([N+](=O)[O-])c3)C2=O)cc1C the results were RTF Ca sens act -7, ARNT-TACC3 inh 9, Cardiac RTF inh 8, UCH37 inh 28* and UCH37 reconfirm 48.
`O=C1C(Nc2ccccc2)=CC(=NS(=O)(=O)c2cccs2)c2ccccc21` gave UCH37 inh 78* and UCH37 reconfirm 34.
Screening Cc1ccsc1C=NNC(=O)c1cccc(S(=O)(=O)Nc2ccccc2Cl)c1 returned UCH37 inh 7.
`O=C(NN=Cc1ccc2c(c1)OCO2)c1sc2cc(Cl)ccc2c1Cl` gave UCH37 inh -7.
For COc1ccc(NC(=O)C2CCCCN2N)cc1OC (centres undefined) the results were RTF Ca sens act 0, ARNT-TACC3 inh -7, Cardiac RTF inh 4, Efflux pump mplx 0, UCH37 inh 29*, Mot1-301 SUMO -3 and UCH37 reconfirm 46.
CCOc1cccc(C=NNC(=S)Nc2ccccc2[N+](=O)[O-])c1O was read as UCH37 inh 49* and UCH37 reconfirm 14.
O=C(NCCn1cccn1)C1CCC(=O)N(CCc2cccc(F)c2)C1 (centres undefined) was read as RTF Ca sens act -4, ARNT-TACC3 inh 0, Cardiac RTF inh -2, Efflux pump mplx 2, UCH37 inh -1 and Mot1-301 SUMO 163.
CCSC1=C(C#N)C2(CCCC2)C(C#N)=C(N)N1 was read as RTF Ca sens act 1, ARNT-TACC3 inh -2, Cardiac RTF inh -1, Efflux pump mplx 0, UCH37 inh 43*, Mot1-301 SUMO -5 and UCH37 reconfirm 13.
For CCc1nc(SCC(=O)NCC2CCCO2)c2c(=O)n(C)c(=O)n(C)c2n1 (centres undefined) the results were RTF Ca sens act 1, ARNT-TACC3 inh -5, Cardiac RTF inh 4, Efflux pump mplx 0, UCH37 inh 1 and Mot1-301 SUMO 186.
`Clc1ccc(C2=NNC(=NCC3CCCO3)SC2)cc1` (centres undefined) gave RTF Ca sens act 1, ARNT-TACC3 inh 7, Cardiac RTF inh 0, Efflux pump mplx 0, UCH37 inh 51* and UCH37 reconfirm 4.
`Cc1ccc(C(=O)NN=Cc2ccc(-c3cccc(C(F)(F)F)c3)o2)cn1` gave UCH37 inh -66.
CN1c2ccccc2-c2nc3ccccc3n2C1c1ccccn1 (centres undefined) was read as RTF Ca sens act 0, ARNT-TACC3 inh -2, Cardiac RTF inh -2, Efflux pump mplx 0 and UCH37 inh inactive.
For CN(C)CC/C=C1\c2ccccc2Sc2cc(F)c(Cl)cc21 the results were RTF Ca sens act 2, ARNT-TACC3 inh 28, Cardiac RTF inh 5, Efflux pump mplx 0, UCH37 inh 7 and Mot1-301 SUMO -1.
`COC(=O)C1=C(C(=O)OC)[C@@H]2N(C)c3ccccc3[C@@]23C[C@@H](C(=O)OC)N(C(=O)CC(C)C)C3=N1` gave RTF Ca sens act -5, ARNT-TACC3 inh 8, Cardiac RTF inh 2, Efflux pump mplx 0, UCH37 inh 42*, Mot1-301 SUMO 45 and UCH37 reconfirm 2.
Screening CCCCCc1ccc(OCCCC[n+]2ccc(C)cc2)c(CCCCC)c1 returned RTF Ca sens act 0, ARNT-TACC3 inh 6, Cardiac RTF inh 0, Efflux pump mplx 0, UCH37 inh 29*, Mot1-301 SUMO 68 and UCH37 reconfirm 43.
`O=C(CSC(=S)N1CCCCC1)c1ccccc1` gave RTF Ca sens act 13, ARNT-TACC3 inh 4, Cardiac RTF inh -11, Efflux pump mplx 0, UCH37 inh 39*, Mot1-301 SUMO 201 and UCH37 reconfirm 12.
Screening C[C@@H]1CN([C@H](C)CO)C(=O)c2cc(NC(=O)C3CC3)ccc2O[C@@H]1CN(C)C(=O)Nc1ccc(F)cc1 returned ARNT-TACC3 inh -4.
For CN1C(=O)/C(=C\C=C2/CCCN2C)N(C)C1=S the results were RTF Ca sens act 16, Cardiac RTF inh -19, Efflux pump mplx 0, UCH37 inh 39*, Mot1-301 SUMO 9 and UCH37 reconfirm 31.
CC(=NNC(=O)C(O)c1ccccc1)c1ccc(Cl)cc1 (centres undefined) was read as UCH37 inh 1.
Screening CCN(CC)CCCNC1=C(Cl)C(=O)c2ccccc2C1=O returned RTF Ca sens act 1, ARNT-TACC3 inh 15*, Cardiac RTF inh -1, Efflux pump mplx 0, UCH37 inh 27*, Mot1-301 SUMO -3 and UCH37 reconfirm 39.
`O=C1C(Cl)=C(NCCc2ccccc2)C(=O)c2ccccc21` gave RTF Ca sens act -5, ARNT-TACC3 inh 41, Cardiac RTF inh 9, UCH37 inh 76* and UCH37 reconfirm 87*.
Screening C#CCOCCOCCOCCNc1nc(N2CCN(C(=O)Cn3cc(CCO)nn3)CC2)nc(N2CCN(C(=O)[C@H]([C@@H](C)O)n3cc(CCCCN)nn3)CC2)n1 returned RTF Ca sens act 4, ARNT-TACC3 inh -7, Cardiac RTF inh 7, UCH37 inh 38*, Mot1-301 SUMO -17 and UCH37 reconfirm 19.
`NC1=C(Br)C(=O)c2ccccc2C1=O` gave RTF Ca sens act 0, ARNT-TACC3 inh 36, Cardiac RTF inh -2, Efflux pump mplx 0, UCH37 inh 34*, Mot1-301 SUMO 45 and UCH37 reconfirm 50.
`CC(=O)N(N=C1Sc2ccccc2C1=O)c1ccccc1C` gave UCH37 inh 83* and UCH37 reconfirm 62*.
`C/C(=C\C(=O)C(F)(F)F)Nc1ccc(C(F)(F)F)cc1` gave RTF Ca sens act 7, ARNT-TACC3 inh -4, Cardiac RTF inh -8, Efflux pump mplx 0, UCH37 inh 46*, Mot1-301 SUMO 4 and UCH37 reconfirm 6.
For NC(=NO)c1cn(Cc2ccccc2Cl)c2ccccc12 the results were UCH37 inh 0.
